The source made the active and inactive calls. The calls are words filed in the database; no cut-off is given here.
How the values were obtained:
[1] = test system: Liver; experiment: Half life for prodrug activation in rat liver homogenate by HPLC analysis; format: tissue-based; conditions: in vitro
Method in brief: (§1)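 Liver homogenate at 2 mg protein/mL in pH 7.4 PBS, 37 °C, with NADPH-generating system (glucose-6-phosphate 6.25 mM, NADP 1.25 mM, MgCl2 6 mM, G6PDH 2.5 U/mL). Substrates dissolved in PBS at initial 0.25–5.0 mM. HPLC followed substrate loss and primaquine formation. First-order k_liver determined in triplicate.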

[2] = Half life in aqueous buffer pH 7.4 by HPLC analysis; format: physicochemical
Method in brief: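 Non-enzymatic hydrolysis in pH 7.4 phosphate buffer, 20% (v/v) acetonitrile, 37 °C. Reaction followed by HPLC (RP-8 column, acetonitrile/water/KH2PO4 eluant) monitoring substrate loss and primaquine formation.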

[3] = test system: Plasma; experiment: Prodrug activation in 50% human plasma assessed as rate constant by HPLC analysis; format: cell-free
Method in brief: (§2)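 Pooled heparinised plasma from healthy donors, stored at -70 °C, diluted to 50% (v/v) with pH 7.4 isotonic phosphate buffer. Carbamate added from 10^-2 M stock, 37 °C. Aliquots quenched into acetonitrile, then HPLC quantitation of substrate, primaquine and, for aryl esters, phenol against standards. First-order k_plasma determined in triplicate.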

[4] = test system: Plasma; experiment: Prodrug activation in 50% human plasma preincubated with 20 mM DIFP by HPLC analysis; format: cell-free
Method in brief: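 Same 50% human plasma incubation at 37 °C with HPLC monitoring, but plasma pre-incubated with 20 mM DIFP to inhibit serine cholinesterase before substrate addition.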

[5] = Alkaline hydrolysis of the compound assessed as rate constant by HPLC analysis; format: physicochemical
Method in brief: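 Borate and NaOH buffers with 20% (v/v) acetonitrile, ionic strength 0.5 M (NaClO4), 37 °C. Alkyl carbamates followed by HPLC (RP-8 column, acetonitrile/water/KH2PO4 1 M 55:40:5) as substrate loss and primaquine formation; aliquots neutralised with HCl before injection; aryl carbamates by fixed-wavelength UV decay of substrate. Second-order constant k_OH.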

[6] = Dissociation constant, pKa of the compound; format: physicochemical
[7] = Octanol-phosphate buffer partition coefficient, log D of the compound at pH 7.4 after 30 mins by HPLC analysis; format: physicochemical
Method in brief: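 1-Octanol and pH 7.4 phosphate buffer, mutually pre-saturated, 22 °C. Compound dissolved in octanol and the mixture shaken 30 min to equilibrium. Each phase assayed by HPLC, and D taken as the octanol/buffer peak-area ratio. Mean of three experiments.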

[8] = test system: Liver; experiment: Prodrug activation in rat liver homogenate assessed as rate constant by HPLC analysis; format: tissue-based; conditions: tissue homogenate; method in brief: as §1
[9] = test system: Plasma; experiment: Half life for prodrug activation in 50% human plasma by HPLC analysis; format: cell-free; method in brief: as §2
[10] = test system: Liver; experiment: Prodrug activation in rat liver homogenate assessed as primaquine release by HPLC analysis; format: tissue-based; conditions: tissue homogenate; method in brief: as §1
[11] = Gametocytocidal activity against Plasmodium berghei ANKA 25R/10 infected in Balb/C mouse assessed as infected mosquitoes at 15 mg/kg, ip after 2 hrs feed Anopheles stephensi mosquitoes for 2 hrs on compound treated animals measured after 10 days post feed by stereomicroscopy (reference value: 91%); format: functional; conditions: route intraperitoneal
Method in brief: (§3)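 Balb C mice infected ip with 10^7 P. berghei ANKA 25R/10-parasitised erythrocytes. At day 4, once gametocytes were seen on Giemsa films, mice were grouped (six per group). A single ip dose of 15 mg/kg was given, with saline-treated controls run separately for each compound. After 2 h, anaesthetised mice were fed to A. stephensi. Midgut oocysts counted at day 10 post-feed; reported as % infected mosquitoes and mean oocysts per mosquito.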

[12] = test system: Plasma; experiment: Stability of the compound in 50% human plasma for 3 hrs by HPLC analysis; format: ADME, cell-free; method in brief: as §2
[13] = test system: Plasmodium berghei ANKA; experiment: Gametocytocidal activity against Plasmodium berghei ANKA 25R/10 infected in Balb/C mouse assessed as reduction in number of oocysts per mosquito at 15 mg/kg, ip after 2 hrs feed Anopheles stephensi mosquitoes for 2 hrs on compound treated animals measured after 10 days post feed by stereomicroscopy; format: functional, organism-based; design: dose 15 mg/kg; method in brief: as §3
[14] = Gametocytocidal activity against Plasmodium berghei ANKA 25R/10 infected in Balb/C mouse assessed as infected mosquitoes at 15 mg/kg, ip after 2 hrs feed Anopheles stephensi mosquitoes for 2 hrs on compound treated animals measured after 10 days post feed by stereomicroscopy (reference value: 80%); format: functional; conditions: route intraperitoneal; method in brief: as §3

SMILES | t1/2 [1] [h] | half-life [2] [h] | Drug metabolism [3] | Drug metabolism [4] | Activity [5] | pKa [6] | logD at 0.5 h [7] | Drug metabolism [8] [×10⁻² /hr] | t1/2 [9] [h] | Drug metabolism [10] | Stability [12] | Activity [11] [%] | Activity [13] | Activity [14] [%]
COc1cc(NC(C)CCCNC(=O)OCC(F)(F)F)c2ncccc2c1 (centres undefined) | 13.7 |  |  |  | 3.95 ×10⁻³ /M/s | 12.4 | 3.41 | 5.04 |  | Not Active | Stable | 72 |  | 
CCOC(=O)NCCCC(C)Nc1cc(OC)cc2cccnc12 (centres undefined) | 15.1 |  |  |  | 9.34 ×10⁻⁷ /M/s | 15.9 | 3.02 | 4.56 |  | Not Active | Stable | 19 | Active | 
COc1cc(NC(C)CCCN)c2ncccc2c1 (centres undefined) [PRIMAQUINE] |  |  |  |  |  |  |  |  |  |  |  |  | Active | 3.9
CCOC(=O)COC(=O)NCCCC(C)Nc1cc(OC)cc2cccnc12 (centres undefined) |  | 240 |  |  | 2.5 M⁻¹ s⁻¹ | 12.9 | 3.09 |  |  |  |  |  |  | 
CCCCCCOC(=O)NCCCC(C)Nc1cc(OC)cc2cccnc12 (centres undefined) | 10.4 |  |  |  | 3.49 ×10⁻⁷ /M/s |  | 4.64 | 6.63 |  | Not Active | Stable | 24 | Active | 

The next lines start with results.

t1/2 [1] [h] | half-life [2] [h] | Drug metabolism [3] | Drug metabolism [4] | Activity [5] | pKa [6] | logD at 0.5 h [7] | Drug metabolism [8] [×10⁻² /hr] | t1/2 [9] [h] | Drug metabolism [10] | Stability [12] | SMILES | Activity [11] [%] | Activity [13] | Activity [14] [%]
11.8 | 96 | 3.06 ×10⁻⁴ /s | Not Active | 7.17 M⁻¹ s⁻¹ | 9.38 | 4.44 | 5.85 | 0.638 |  |  | COc1cc(NC(C)CCCNC(=O)Oc2ccc(Cl)cc2)c2ncccc2c1 (centres undefined) |  |  | 
 | 0.035 |  |  | 2.4 ×10⁴ /M/s | 7.14 | 4.23 |  | 0.00267 |  |  | COc1cc(NC(C)CCCNC(=O)Oc2ccc([N+](=O)[O-])cc2)c2ncccc2c1 (centres undefined) |  |  | 
9.5 | 288 | 5.34 ×10⁻⁵ /s |  | 2.64 M⁻¹ s⁻¹ | 9.95 | 4.27 | 7.26 | 3.62 |  |  | COc1cc(NC(C)CCCNC(=O)Oc2ccccc2)c2ncccc2c1 (centres undefined) |  | Active | 65
10.3 | > 720 | 2.45 ×10⁻⁵ /s |  | 9.1 ×10⁻¹ /M/s | 10.2 | 4.23 | 6.7 | 7.78 |  |  | COc1ccc(OC(=O)NCCCC(C)Nc2cc(OC)cc3cccnc23)cc1 (centres undefined) |  |  | 74

From ChEMBL document CHEMBL1932916, “A carbamate-based approach to primaquine prodrugs: antimalarial activity, chemical stability and enzymatic activation” (Bioorg Med Chem, 2012)
